Source: ChEMBL document CHEMBL1124208, “Retro-inverso concept applied to the complete inhibitors of enkephalin-degrading enzymes” (J Med Chem, 1988)

What was measured:
[1] = biological target: T1, Neprilysin (Oryctolagus cuniculus, UniProt P08049); test: Inhibition of [3H]Ala2-Leu-enkephalin binding to Neutral endopeptidase (NEP)
T1 sequence (P08049 whole entry): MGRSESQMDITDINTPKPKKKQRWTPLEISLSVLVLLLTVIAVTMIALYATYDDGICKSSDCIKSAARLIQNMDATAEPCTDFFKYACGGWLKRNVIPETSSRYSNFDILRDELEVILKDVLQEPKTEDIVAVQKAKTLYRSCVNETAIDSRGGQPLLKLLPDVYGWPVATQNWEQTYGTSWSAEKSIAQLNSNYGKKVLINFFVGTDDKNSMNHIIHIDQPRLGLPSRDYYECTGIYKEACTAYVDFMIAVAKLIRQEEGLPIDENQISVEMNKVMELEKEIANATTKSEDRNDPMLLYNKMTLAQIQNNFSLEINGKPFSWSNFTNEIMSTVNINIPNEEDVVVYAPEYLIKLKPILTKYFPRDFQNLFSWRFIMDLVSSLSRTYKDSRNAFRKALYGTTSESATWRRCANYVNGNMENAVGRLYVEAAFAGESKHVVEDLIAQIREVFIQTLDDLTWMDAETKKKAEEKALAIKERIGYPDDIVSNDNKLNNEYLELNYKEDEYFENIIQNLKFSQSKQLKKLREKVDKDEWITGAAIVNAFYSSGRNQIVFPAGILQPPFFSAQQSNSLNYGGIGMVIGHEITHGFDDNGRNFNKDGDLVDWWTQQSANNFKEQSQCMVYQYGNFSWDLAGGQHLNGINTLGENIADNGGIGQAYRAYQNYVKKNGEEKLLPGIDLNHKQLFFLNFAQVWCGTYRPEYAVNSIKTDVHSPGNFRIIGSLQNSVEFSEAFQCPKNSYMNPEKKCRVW
How it was run: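 NEP purified to homogeneity from rabbit kidney (single 94 kD band on SDS-PAGE), 1 pmol/100 μL final. Enzyme preincubated 15 min at 25 °C with or without increasing inhibitor in 50 mM Tris-HCl pH 7.0. [3H]D-Ala2-Leu-enkephalin then added at 20 nM final and the reaction stopped after 30 min with HCl. IC50 from log probit analysis of five inhibitor concentrations, mean ± SEM of four independent experiments.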

[2] = Inhibition of [3H]Leu-enkephalin binding to Dipeptidyl aminopeptidase (DAP); design: species or system Rattus norvegicus
How it was run: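 Membrane-bound DAP partially purified from rat brain. […] IC50 by log probit analysis of five inhibitor concentrations, mean ± SEM of four independent experiments.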

[3] = Inhibition of [3H]Leu-enkephalin binding to aminopeptidase; design: species or system Sus scrofa
How it was run: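 Uses commercial purified pig kidney aminopeptidase N without further purification. Enzyme preincubated 15 min at 25 °C with inhibitor in 50 mM Tris-HCl pH 7.0. [3H]Leu-enkephalin then added at 10 nM final (Km 50 μM) and the reaction stopped with HCl. IC50 by log probit analysis of five inhibitor concentrations, mean ± SEM of four independent experiments.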

IC50 [1] [nM] | IC50 [2] [nM] | IC50 [3] [nM] | Structure (SMILES)
1.6 | 17.5 | 8600 | CC(C(=O)O)C(=O)NC(CC(=O)NO)Cc1ccccc1 (stereo unspecified)
3.7 | 32.5 | 6200 | O=C(CC(Cc1ccccc1)NC(=O)C(Cc1ccccc1)C(=O)O)NO (stereo unspecified)
3350 | ~32000 | ~20000 | O=C(O)CC(=O)N[C@H](Cc1ccccc1)C(=O)NO
0.5 | 140 | 2000 | O=C(O)CC(=O)N[C@@H](CC(=O)NO)Cc1ccccc1
2.5 | 450 | 150000 | O=C(O)CC(=O)N[C@H](CC(=O)NO)Cc1ccccc1
6070 |  |  | CN(O)C(=O)[C@@H](Cc1ccccc1)NC(=O)CC(=O)O
320 | 71 | ~100000 | CC(C(=O)O)C(=O)NC(Cc1ccccc1)C(=O)NO (stereo in doubt; 9)
 | 35000 | 100000 | O=C(O)CNC(=O)C(Cc1ccccc1)C(=O)NO (racemic)
2.5 |  | 130 | O=C(CC(Cc1ccccc1)C(=O)NC(Cc1ccccc1)C(=O)O)NO (racemic)
2500 | 2000 | 400000 | O=C(O)CC(=O)N[C@@H](Cc1ccccc1)C(=O)NO
945 | 2700 | 6100 | CC(C(=O)O)C(=O)NC(Cc1ccccc1)C(=O)NO (stereo in doubt; 8)
1730 |  | > 100000 | CN(O)C(=O)C[C@@H](Cc1ccccc1)NC(=O)CC(=O)O
 | 21 | 2000 | O=C(O)CNC(=O)C(CC(=O)NO)Cc1ccccc1 (racemic)
1.7 | 0.9 | 380 | C[C@H](NC(=O)[C@@H](CC(=O)NO)Cc1ccccc1)C(=O)O (racemic) [KELATORPHAN]
